We go through six compounds from ChEMBL document CHEMBL5030538 (J Med Chem, 2021).

The source made the active and inactive calls. No cut-off for these calls is given here.

Assay [1] in a line: Antiproliferative activity against VEGF-A stimulated human retinal endothelial cell assessed as reduction in cell viability measured after 24 hrs by MTT assay. Format: functional. To be noted: HREC. (Formazan colour is commonly taken as a measure of viable cells.)
A short description of assay [2]: Antiproliferative activity against VEGF-A stimulated human retinal endothelial cell assessed as reduction in cell viability measured after 48 hrs by MTT assay. The format is functional. To be noted: HREC.
Assay [3] can be described thus: Antiproliferative activity against VEGF-A stimulated human retinal endothelial cell assessed as reduction in cell viability measured after 72 hrs by MTT assay. Format: functional. Particulars: HREC.
The nature of assay [4]: Antiangiogenic activity against VEGF-A stimulated human retinal endothelial cell assessed as cell proliferation measured after 48 hrs by crystal violet assay. The format is functional. To be noted: HREC. Summed up:
(§1)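 They were then treated at 5 μM with or without 80 ng/mL VEGF-A, with DMSO as vehicle. Cells were PBS-washed, fixed in 4% paraformaldehyde, stained with 0.5% crystal violet in 20% methanol, extracted with 10% acetic acid and read at 570/590 nm. Proliferation is given as % of vehicle; triplicate.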

The nature of assay [5]: Antiangiogenic activity against VEGF-A stimulated Human endothelial cell assessed as cell proliferation measured after 72 hrs by crystal violet assay. The format is functional, tissue-based.
A short description of assay [6]: Displacement of [3H]-DTG from sigma 2 receptor in guinea pig brain membranes after 120 mins by microbeta scintillation counting method.
A short description of assay [7]: Antiangiogenic activity against VEGF-A stimulated human retinal endothelial cell assessed as cell proliferation measured after 24 hrs by crystal violet assay. To be noted: HREC. Format: functional. The procedure, abridged:
as §1

Assay [8] concerns HREC. Nature of the assay: Antiangiogenic activity against HREC cells assessed as inhibition of tube formation measured after 24 hrs by matrigel based tube formation assay. The format is functional, cell-based. Particulars: Homo sapiens.
Assay [9] deals with HREC. Nature of the assay: Antimigratory activity against VEGF-A stimulated HREC assessed as inhibition of cell motility at 5 uM in presence of AC927 measured after 48 hrs by wound closure assay. The format is functional. To be noted: Homo sapiens. Summed up:
(§2)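 Primary HREC grown to confluence were scratched to make a 1 mm wound and washed with PBS. They were then incubated 48 h at 37 °C in complete medium with 80 ng/mL VEGF-A and 5 μM compound, alone or with 2 μM PTZ or 2 μM AC927. Wounds were photographed by phase contrast at 0, 24 and 48 h, and closure taken as the distance both fronts moved into the wound. Mean ± SEM of three independent experiments, three wells each.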

The subject of assay [10] is HREC. Nature of the assay: Antimigratory activity against VEGF-A stimulated HREC assessed as wound closure at 5 uM in presence of PTZ measured after 48 hrs by wound closure assay. Particulars: Homo sapiens. Format: functional, tissue-based. The procedure, abridged: as §2
The subject of assay [11] is HREC. The experiment in a line: Antimigratory activity against VEGF-A stimulated HREC assessed as wound closure at 5 uM measured after 48 hrs by wound closure assay. The format is functional, tissue-based. Particulars: Homo sapiens. Summed up: as §2

The IC50 is the midpoint of a concentration-inhibition curve. Consider `OC(CCCN1CCC(O)(c2ccc(Cl)cc2)CC1)c1ccc(F)cc1` (racemic) [HYDROXYHALOPERIDOL], for which the IC50 is greater than 200 µM in assay [1]; 128 µM in assay [2]; 69 µM in [3]; 129 µM in assay [4]; 69.2 µM in assay [5].

The term Ki denotes a dissociation constant, usually derived from enzyme kinetics or from competition with a known ligand. A low value points to higher affinity. `O[C@H](CCCN1CCC(O)(c2ccc(Cl)cc2)CC1)c1ccc(F)cc1` came in with a Ki in assay [6] of 0.032 µM.

In the case of `CCCC(CCC)C(=O)O` [VALPROIC ACID], the IC50 is 1230 µM in [7], 1450 µM in [4] and 1380 µM in assay [5].

Turning to `CCCC(CCC)C(=O)O[C@H](CCCN1CCC(O)(c2ccc(Cl)cc2)CC1)c1ccc(F)cc1`, the result with HREC [8] and with HREC [11] was Active. The result in the assay with HREC [9] and in the assay with HREC [10] was inactive.

For `CCCC(CCC)C(=O)OC(CCCN1CCC(O)(c2ccc(Cl)cc2)CC1)c1ccc(F)cc1` (racemic), the result in the assay on HREC [8] and in the assay on HREC [11] was Active. This compound had a Ki in assay [6] of 0.124 µM.

In the case of `CCCC(CCC)C(=O)O[C@@H](CCCN1CCC(O)(c2ccc(Cl)cc2)CC1)c1ccc(F)cc1`, the result in the assay on HREC [8] and in the assay with HREC [11] was Active. Also, the result in the assay with HREC [9] was inactive.
